Data from ChEMBL document CHEMBL3286182, “4-aminoquinolone piperidine amides: noncovalent inhibitors of DprE1 with long residence time and potent antimycobacterial activity” (J Med Chem, 2014).
Values after ≈ are worked out from the molar mass of the structure shown. Active and inactive are the calls of the source. No cut-off for these calls is given here.

Legend:
[1] = test system: Mycolicibacterium smegmatis; experiment: Ratio of IC50 for Mycobacterium smegmatis DprE1 Y321H mutant to IC50 for Mycobacterium smegmatis recombinant wild type DprE1
Outline: (§1)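 Recombinant M. smegmatis DprE1 (thioredoxin-6His fusion), wild type or Y321H, 75 nM. Enzyme was preincubated 30 min in FAD assay mix: 50 mM glycylglycine pH 8.5, 200 mM potassium glutamate, 10 μM FAD, 0.002% Brij-35, 2% DMSO. Reaction was started with 300 μM farnesylphosphoryl-β-D-ribofuranose, 0.01 mg/mL HRP and 50 μM amplex red at 25 °C.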

[2] = test system: Mycobacterium tuberculosis; experiment: Antimycobacterial activity against Mycobacterium tuberculosis H37Rv under hypoxic condition after 6 days by resazurin assay; format: functional
[3] = Inhibition of Mycobacterium smegmatis DprE1 Y321H mutant using farnesylphosphoryl-beta-D-ribofuranose as substrate assessed as conversion of amplex red to resorufin after 30 mins; design: species or system Mycolicibacterium smegmatis; outline: as §1
[4] = Inhibition of Mycobacterium smegmatis recombinant DprE1 using farnesylphosphoryl-beta-D-ribofuranose as substrate assessed as conversion of amplex red to resorufin after 30 mins; design: species or system Mycolicibacterium smegmatis
Outline: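 Msm DprE1 (thioredoxin-6His fusion of Msm Rv3790) at 75 nM, preincubated 30 min with 10 μM FAD. Buffer: 50 mM glycylglycine pH 8.5, 200 mM potassium glutamate, 0.002% Brij-35, 2% DMSO, 25 °C. Started with 300 μM farnesylphosphoryl-β-D-ribofuranose, 0.01 mg/mL HRP and 50 μM Amplex Red.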

[5] = test system: Mycobacterium tuberculosis; experiment: Antimycobacterial activity against Mycobacterium tuberculosis over expressing DprE1 after 5 days by standard microdilution method; format: functional; conditions: 120 h
[6] = test system: Mycobacterium tuberculosis; experiment: Antimycobacterial activity against Mycobacterium tuberculosis H37Rv after 5 days by standard microdilution method; format: functional; conditions: 120 h
[7] = target: Cytochrome P450 2D6 (Homo sapiens, UniProt P10635); experiment: Inhibition of CYP2D6 (unknown origin); format: ADME
Outline: (§2)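 CYP inhibition IC50 measured on isoforms CYP3A4, CYP2D6, CYP2C9, CYP2C19 and CYP1A2.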

[8] = target: Voltage-gated inwardly rectifying potassium channel KCNH2 (Homo sapiens, UniProt Q12809); experiment: Inhibition of human ERG by medium-throughput electrophysiology
[9] = Fraction unbound in human plasma at 20 uM after 18 hrs by equilibrium dialysis method; format: ADME, cell-free
[10] = Solubility of the compound in 0.1 M phosphate buffer at pH 7.4 after 24 hrs by UV and MS analysis; format: physicochemical
[11] = Permeability of the compound from basolateral to apical side in human Caco2 cells; format: ADME, cell-based; conditions: Caco-2, read-out: permeability
[12] = target: Cytochrome P450 2C19 (Homo sapiens, UniProt P33261); experiment: Inhibition of CYP2C19 (unknown origin); format: ADME; outline: as §2
[13] = target: T1, Adenosine receptor A1 (Homo sapiens, UniProt P30542); experiment: Inhibition of adenosine A1 receptor (unknown origin)
T1 sequence (P30542 whole entry): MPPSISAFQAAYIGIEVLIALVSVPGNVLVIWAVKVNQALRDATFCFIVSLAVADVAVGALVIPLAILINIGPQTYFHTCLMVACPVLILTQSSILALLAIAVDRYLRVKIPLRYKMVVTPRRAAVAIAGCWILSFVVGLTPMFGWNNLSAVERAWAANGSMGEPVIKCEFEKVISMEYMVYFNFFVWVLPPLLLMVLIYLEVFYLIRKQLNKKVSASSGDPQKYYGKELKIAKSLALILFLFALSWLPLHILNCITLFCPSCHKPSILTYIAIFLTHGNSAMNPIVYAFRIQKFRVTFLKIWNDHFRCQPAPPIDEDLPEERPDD
Outline: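 Secondary pharmacology panel of binding, enzyme and functional assays covering 24 molecular targets. Activity recorded as a defined Ki/IC50/EC50.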

[14] = Cytotoxicity against human A549 cells after 72 hrs by resazurin based fluorescence assay; format: cell-based; conditions: read-out: MIC
Outline: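 Cytotoxicity read as MMIC, the MIC on the A549 cell line.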

[15] = Intrinsic clearance in human liver microsomes at 1 uM up to 30 mins by LC-MS/MS analysis; format: ADME; conditions: read-out: CLH
[16] = target: Cytochrome P450 3A4 (Homo sapiens, UniProt P08684); experiment: Inhibition of CYP3A4 (unknown origin); format: ADME; outline: as §2
[17] = Intrinsic clearance in rat cryopreserved hepatocytes assessed per 10^6 cells at 1 uM up to 120 mins by LC-MS/MS analysis; format: ADME, cell-based, Hepatocyte; conditions: read-out: CLH
[18] = target: T2, Cytochrome P450 1A2 (Homo sapiens, UniProt P05177); experiment: Inhibition of CYP1A2 (unknown origin); format: ADME; outline: as §2
T2 sequence (P05177 whole entry): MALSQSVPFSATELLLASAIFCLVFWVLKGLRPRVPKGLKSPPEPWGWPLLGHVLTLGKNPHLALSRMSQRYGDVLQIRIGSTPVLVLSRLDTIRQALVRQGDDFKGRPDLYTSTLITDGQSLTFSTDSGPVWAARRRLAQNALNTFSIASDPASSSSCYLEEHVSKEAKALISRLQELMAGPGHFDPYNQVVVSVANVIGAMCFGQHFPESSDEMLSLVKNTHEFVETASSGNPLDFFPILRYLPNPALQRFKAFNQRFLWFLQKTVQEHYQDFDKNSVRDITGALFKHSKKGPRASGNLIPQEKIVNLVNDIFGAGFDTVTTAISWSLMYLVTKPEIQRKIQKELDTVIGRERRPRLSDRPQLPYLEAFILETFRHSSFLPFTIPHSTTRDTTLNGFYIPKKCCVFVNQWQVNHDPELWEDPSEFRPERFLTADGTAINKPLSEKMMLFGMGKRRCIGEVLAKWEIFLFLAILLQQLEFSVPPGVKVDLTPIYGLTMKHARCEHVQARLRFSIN

[19] = target: Cytochrome P450 2C9 (Homo sapiens, UniProt P11712); experiment: Inhibition of CYP2C9 (unknown origin); format: ADME; outline: as §2
[20] = Permeability of the compound from apical to basolateral side in human Caco2 cells; format: ADME, cell-based; conditions: Caco-2, read-out: permeability
[21] = Octanol-water partition coefficient, log D of the compound by shake-flask method; format: physicochemical
[22] = test system: Mycobacterium tuberculosis; experiment: Antimycobacterial activity against Mycobacterium tuberculosis over expressing TopA after 5 days by standard microdilution method; format: functional; conditions: 120 h
[23] = test system: Mycobacterium tuberculosis; experiment: Antimycobacterial activity against Mycobacterium tuberculosis over expressing InhA after 5 days by standard microdilution method; format: functional; conditions: 120 h
[24] = test system: Mycobacterium tuberculosis; experiment: Antimycobacterial activity against Mycobacterium tuberculosis over expressing PimA after 5 days by standard microdilution method; format: functional; conditions: 120 h
[25] = test system: Staphylococcus aureus; experiment: Antimicrobial activity against Staphylococcus aureus ARC517 at 100 uM; format: functional, organism-based
Outline: (§3)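 Nonmycobacterial panel of Candida albicans, Gram-negative and Gram-positive pathogens.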

[26] = test system: Mycolicibacterium smegmatis; experiment: Antimicrobial activity against Mycobacterium smegmatis mc2155 at 100 uM; format: functional, organism-based; conditions: str. MC2 155
[27] = test system: Haemophilus influenzae; experiment: Antimicrobial activity against Haemophilus influenzae ARC158 at 100 uM; format: functional, organism-based; outline: as §3
[28] = test system: Klebsiella pneumoniae; experiment: Antimicrobial activity against Klebsiella pneumoniae ARC1865 at 100 uM; format: functional, organism-based; outline: as §3
[29] = test system: Haemophilus influenzae; experiment: Antimicrobial activity against Haemophilus influenzae ARC446 at 100 uM; format: functional, organism-based; outline: as §3
[30] = test system: Mycolicibacterium smegmatis; experiment: Antimicrobial activity against Mycobacterium smegmatis ATCC 607 at 100 uM; format: functional, organism-based
[31] = test system: Streptococcus pneumoniae; experiment: Antimicrobial activity against Streptococcus pneumoniae ARC548 at 100 uM; format: functional, organism-based; outline: as §3
[32] = test system: Escherichia coli; experiment: Antimicrobial activity against Escherichia coli ARC523 at 100 uM; format: functional, organism-based; outline: as §3
[33] = test system: Escherichia coli; experiment: Antimicrobial activity against Escherichia coli ARC524 at 100 uM; format: functional, organism-based; outline: as §3
[34] = test system: Pseudomonas aeruginosa; experiment: Antimicrobial activity against Pseudomonas aeruginosa ARC545 at 100 uM; format: functional, organism-based; outline: as §3
[35] = test system: Candida albicans; experiment: Antimicrobial activity against Candida albicans ARC527 at 100 uM; format: functional, organism-based; outline: as §3
[36] = test system: Pseudomonas aeruginosa; experiment: Antimicrobial activity against Pseudomonas aeruginosa ARC546 at 100 uM; format: functional, organism-based; outline: as §3

Chain of Cytochrome P450 2D6 (P10635 whole entry, canonical isoform): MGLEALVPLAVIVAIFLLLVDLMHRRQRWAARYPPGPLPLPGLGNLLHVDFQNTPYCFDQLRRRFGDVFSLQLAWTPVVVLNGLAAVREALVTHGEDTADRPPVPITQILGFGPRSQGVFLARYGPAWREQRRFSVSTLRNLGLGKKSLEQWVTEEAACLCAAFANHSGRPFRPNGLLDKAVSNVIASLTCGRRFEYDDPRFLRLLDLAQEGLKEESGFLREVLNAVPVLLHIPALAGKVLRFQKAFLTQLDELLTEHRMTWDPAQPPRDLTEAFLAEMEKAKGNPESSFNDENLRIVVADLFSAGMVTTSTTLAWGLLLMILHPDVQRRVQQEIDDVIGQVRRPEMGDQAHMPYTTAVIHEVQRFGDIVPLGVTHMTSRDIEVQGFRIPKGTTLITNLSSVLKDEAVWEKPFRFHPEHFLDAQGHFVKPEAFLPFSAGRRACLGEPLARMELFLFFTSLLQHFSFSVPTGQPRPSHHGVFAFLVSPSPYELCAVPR
Chain of Cytochrome P450 2C19 (P33261 whole entry): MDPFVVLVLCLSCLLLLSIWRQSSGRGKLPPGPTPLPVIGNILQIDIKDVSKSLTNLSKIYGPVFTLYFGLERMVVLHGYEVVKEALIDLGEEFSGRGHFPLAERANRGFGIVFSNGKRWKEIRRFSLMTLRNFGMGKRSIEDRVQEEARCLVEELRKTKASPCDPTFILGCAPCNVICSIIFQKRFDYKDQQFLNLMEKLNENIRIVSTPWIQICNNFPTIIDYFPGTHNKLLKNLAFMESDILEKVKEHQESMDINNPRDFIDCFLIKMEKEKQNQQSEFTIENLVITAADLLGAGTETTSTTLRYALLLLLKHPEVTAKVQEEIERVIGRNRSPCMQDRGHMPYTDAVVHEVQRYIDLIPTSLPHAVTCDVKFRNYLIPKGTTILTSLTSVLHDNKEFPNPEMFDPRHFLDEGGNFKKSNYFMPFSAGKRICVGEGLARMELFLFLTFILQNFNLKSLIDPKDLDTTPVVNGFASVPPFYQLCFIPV
Chain of Cytochrome P450 2C9 (P11712 whole entry): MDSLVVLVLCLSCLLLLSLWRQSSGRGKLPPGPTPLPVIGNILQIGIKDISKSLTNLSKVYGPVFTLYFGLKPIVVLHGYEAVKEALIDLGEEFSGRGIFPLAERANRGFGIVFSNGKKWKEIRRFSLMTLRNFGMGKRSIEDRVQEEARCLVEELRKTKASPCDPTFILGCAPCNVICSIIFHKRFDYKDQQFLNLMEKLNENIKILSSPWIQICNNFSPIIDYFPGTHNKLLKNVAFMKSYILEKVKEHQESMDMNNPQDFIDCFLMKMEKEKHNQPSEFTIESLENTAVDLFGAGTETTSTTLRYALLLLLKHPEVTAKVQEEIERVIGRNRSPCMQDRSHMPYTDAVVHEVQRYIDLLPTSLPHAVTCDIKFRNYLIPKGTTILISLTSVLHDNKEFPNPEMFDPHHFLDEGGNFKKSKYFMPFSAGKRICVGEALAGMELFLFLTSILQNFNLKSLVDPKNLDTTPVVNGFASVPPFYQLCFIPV
Chain of Voltage-gated inwardly rectifying potassium channel KCNH2 (Q12809 whole entry): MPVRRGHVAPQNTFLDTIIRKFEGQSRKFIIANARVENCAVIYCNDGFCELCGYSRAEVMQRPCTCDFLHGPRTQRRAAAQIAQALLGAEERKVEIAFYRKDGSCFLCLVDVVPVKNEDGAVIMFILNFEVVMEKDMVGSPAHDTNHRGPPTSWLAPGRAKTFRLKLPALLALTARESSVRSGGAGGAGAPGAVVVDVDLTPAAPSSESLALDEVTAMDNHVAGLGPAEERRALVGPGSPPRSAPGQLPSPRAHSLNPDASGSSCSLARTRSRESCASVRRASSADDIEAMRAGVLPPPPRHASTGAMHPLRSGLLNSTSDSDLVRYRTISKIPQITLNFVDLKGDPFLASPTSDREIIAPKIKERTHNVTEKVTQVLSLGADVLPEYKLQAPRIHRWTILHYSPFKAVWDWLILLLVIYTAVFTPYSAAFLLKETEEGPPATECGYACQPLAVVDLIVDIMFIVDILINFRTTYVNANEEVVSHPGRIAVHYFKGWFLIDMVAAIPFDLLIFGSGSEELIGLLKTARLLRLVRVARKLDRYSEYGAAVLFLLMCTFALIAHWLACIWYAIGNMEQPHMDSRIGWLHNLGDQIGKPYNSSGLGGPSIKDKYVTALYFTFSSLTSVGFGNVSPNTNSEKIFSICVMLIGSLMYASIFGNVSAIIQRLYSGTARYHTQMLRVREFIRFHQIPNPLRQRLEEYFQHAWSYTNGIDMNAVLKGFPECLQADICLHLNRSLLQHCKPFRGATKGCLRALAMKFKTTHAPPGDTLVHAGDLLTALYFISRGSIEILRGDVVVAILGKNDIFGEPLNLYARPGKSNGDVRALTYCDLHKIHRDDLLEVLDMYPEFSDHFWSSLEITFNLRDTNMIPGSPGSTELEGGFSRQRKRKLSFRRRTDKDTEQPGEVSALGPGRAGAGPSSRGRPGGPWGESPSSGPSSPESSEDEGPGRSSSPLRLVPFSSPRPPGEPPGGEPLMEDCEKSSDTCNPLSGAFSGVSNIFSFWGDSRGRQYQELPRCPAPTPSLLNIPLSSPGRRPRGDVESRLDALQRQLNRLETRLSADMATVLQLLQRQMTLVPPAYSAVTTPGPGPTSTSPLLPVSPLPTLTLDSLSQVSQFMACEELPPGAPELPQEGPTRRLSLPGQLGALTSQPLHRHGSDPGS
Chain of Cytochrome P450 3A4 (P08684 whole entry): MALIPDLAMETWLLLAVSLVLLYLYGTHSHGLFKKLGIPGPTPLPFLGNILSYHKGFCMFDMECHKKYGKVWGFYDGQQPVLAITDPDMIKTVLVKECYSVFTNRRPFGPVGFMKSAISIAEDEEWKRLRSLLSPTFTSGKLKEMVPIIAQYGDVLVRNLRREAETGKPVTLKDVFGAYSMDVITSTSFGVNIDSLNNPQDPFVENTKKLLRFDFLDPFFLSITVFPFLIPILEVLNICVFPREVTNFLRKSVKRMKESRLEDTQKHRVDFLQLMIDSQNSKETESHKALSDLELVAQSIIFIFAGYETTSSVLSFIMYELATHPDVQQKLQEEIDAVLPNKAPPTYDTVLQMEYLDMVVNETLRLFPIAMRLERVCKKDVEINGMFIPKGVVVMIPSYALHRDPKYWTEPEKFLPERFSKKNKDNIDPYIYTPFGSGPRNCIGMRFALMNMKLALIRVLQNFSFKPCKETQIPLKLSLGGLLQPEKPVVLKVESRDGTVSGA

Compound: C[C@H]1C[C@H](Nc2cc(=O)[nH]c3cc(F)c(F)cc23)CCN1C(=O)c1cnn(C)c1Cl
- fold change (FC) [1]: 47
- Activity [2]: inactive
- IC50 [3]: 1.03 µM
- IC50 [4]: 0.021 µM
- MIC [5]: 12.5 µM (≈ 5.45 µg/mL)
- MIC [6]: 0.39 µM (≈ 0.17 µg/mL)

Compound: Cc1onc(C(=O)N2[C@@H]3CC[C@H]2C[C@@H](Nc2cc(=O)n(C)c4cc(F)c(F)cc24)C3)c1C
- INH [7]: > 30 µM
- IC50 [8]: 16 µM
- fraction unbound at 18 h, 20 µM [9]: 0.03
- solubility at 24 h [10]: 6 µM (≈ 2.65 µg/mL)
- Papp B→A [11]: 130 nm/s
- INH [12]: > 30 µM
- IC50 [13]: 8 µM
- IC50 [4]: 0.017 µM
- MIC [6]: 0.12 µM (≈ 0.0531 µg/mL)
- MCC at 72 h [14]: > 50 µM
- microsomal CLint at 1 µM [15]: 107 µL/min/mg
- INH [16]: > 30 µM
- hepatocyte CLint at 1 µM [17]: 56 µL/min/1e6 cells
- INH [18]: > 30 µM
- INH [19]: > 30 µM
- Papp A→B [20]: 230 nm/s
- logD [21]: 2.8

Compound: COc1nc2ccc(Br)cc2cc1[C@@H](c1ccccc1)[C@@](O)(CCN(C)C)c1cccc2ccccc12 [BEDAQUILINE]
- MIC [22]: 0.8 µM (≈ 0.444 µg/mL)
- MIC [5]: 1.6 µM (≈ 0.889 µg/mL)
- MIC [6]: 0.78 µM (≈ 0.433 µg/mL)
- MIC [23]: 1.6 µM (≈ 0.889 µg/mL)
- MIC [24]: 0.8 µM (≈ 0.444 µg/mL)

Compound: CO[C@H]1/C=C/O[C@@]2(C)Oc3c(C)c(O)c4c(O)c(c(/C=N/N5CCN(C)CC5)c(O)c4c3C2=O)NC(=O)/C(C)=C\C=C\[C@H](C)[C@H](O)[C@@H](C)[C@@H](O)[C@@H](C)[C@H](OC(C)=O)[C@@H]1C [RIFAMPIN]
- MIC [22]: 0.03 µM (≈ 0.0247 µg/mL)
- MIC [5]: 0.01 µM (≈ 0.00823 µg/mL)
- MIC [6]: 0.01 µM (≈ 0.00823 µg/mL)
- MIC [23]: 0.01 µM (≈ 0.00823 µg/mL)
- MIC [24]: 0.004 µM (≈ 0.00329 µg/mL)

Compound: C[C@H]1COC2(CCN(c3nc(=O)c4cc(C(F)(F)F)cc([N+](=O)[O-])c4s3)CC2)O1 [BTZ-043]
- MIC [22]: 0.012 µM (≈ 0.00518 µg/mL)
- MIC [5]: 12.5 µM (≈ 5.39 µg/mL)
- MIC [6]: 0.003 µM (≈ 0.00129 µg/mL)
- MIC [23]: 0.003 µM (≈ 0.00129 µg/mL)
- MIC [24]: 0.003 µM (≈ 0.00129 µg/mL)

Compound: Cn1ncc(C(=O)N2CCC(Oc3cc(=O)[nH]c4ccccc34)CC2)c1Cl
- Activity [25]: inactive
- Activity [26]: inactive
- Activity [2]: inactive
- Activity [27]: inactive
- Activity [28]: inactive
- Activity [29]: inactive
- Activity [30]: inactive
- Activity [31]: inactive
- IC50 [4]: 8 µM
- Activity [32]: inactive
- Activity [33]: inactive
- MIC [6]: 50 µM (≈ 19.3 µg/mL)
- Activity [34]: inactive
- Activity [35]: inactive
- Activity [36]: inactive
